Screening data from PubChem BioAssay.
S1P4 antagonist: antagonists of human S1P4 receptor; O95977; S1P4-expressing cells, antagonist mode, reporter read-out; inhibition, % at 4.98 µM; 220,000 tested, 0.26% active; AID 1510; in the data active = inhibition above about 29%;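 also: 0% = wells stimulated with agonist and 100% = vehicle wells without agonist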
NPY-Y2 antag: blocks the human neuropeptide Y Y2 receptor; P49146; inhibition, % at 2.7 µM; 140,000 tested, 0.99% active; AID 793; NPY-Y2 expressing cells, antagonist mode; in the data active = inhibition above about 17%;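 also: 0% = vehicle with agonist challenge and 100% = reference antagonist with challenge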
Target sequence (P49146 whole entry, looked up): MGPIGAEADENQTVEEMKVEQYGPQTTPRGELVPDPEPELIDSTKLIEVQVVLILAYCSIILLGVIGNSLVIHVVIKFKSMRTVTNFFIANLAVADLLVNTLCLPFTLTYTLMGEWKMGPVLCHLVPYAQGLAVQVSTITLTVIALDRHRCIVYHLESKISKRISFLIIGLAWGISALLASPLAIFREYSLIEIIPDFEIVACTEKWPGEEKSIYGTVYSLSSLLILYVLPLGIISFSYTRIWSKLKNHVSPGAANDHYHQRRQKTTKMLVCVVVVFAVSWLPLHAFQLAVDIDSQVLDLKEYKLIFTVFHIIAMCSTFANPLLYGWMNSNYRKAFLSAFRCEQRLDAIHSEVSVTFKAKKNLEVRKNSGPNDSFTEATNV
NPY1 pot ag: potentiates or activates human NPY-Y1 receptor. 220,000 tested, 0.37% active. NPY-Y1 expressing cells, potentiator/agonist activation. activation, % at 3.6 µM. P25929. AID 1304; in the data active = activation above about 33%, passing the limit was not always enough;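 also: cells stimulated with NPY at EC10 then isoproterenol at EC100; 0% = low agonist plus stimulus and 100% = saturating agonist plus stimulus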
NPY-Y1 antag: NPY-Y1 (human) receptor antagonism | P25929 | HEK293-CNG Y1 cells, membrane potential fluorescence; NPY at EC95, then isoproterenol | inhibition, % at 3.6 µM | 200,000 tested, 1% active | AID 1040;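 active = inhibition above the campaign mean inhibition of all tested compounds plus 3 SD, cut at about 20% in these data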;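 also: 0% = DMSO wells given NPY plus isoproterenol and 100% = isoproterenol alone without NPY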
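material = HEK293 cells with Y1 receptor plus CNG channel | also added = NPY 25 nM then isoproterenol 1 µM plus Ro 20-1724 25 µM | schedule = dye 3 h, compound 60 min room temperature, stimulation 45 min | measured by = membrane potential fluorescence | benchmarks = high control isoproterenol alone, low control NPY with isoproterenol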
NPY2 pot ag: potentiates or activates human NPY-Y2 receptor; cells expressing NPY-Y2, potentiator/agonist read-out; activation, % at 3.6 µM; 220,000 tested, 0.45% active; AID 1359; in the data active = activation above about 27%;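 also: cells stimulated with NPY near EC25 plus isoproterenol at EC100; 0% = vehicle plus submaximal agonist and 100% = vehicle plus saturating agonist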
S1P4 agonist: agonists of human S1P4 receptor; O95977; AID 1509; S1P4-expressing cell line, agonist reporter assay; activation, % at 4.98 µM; 220,000 tested, 0.35% active; in the data active = activation above about 11%;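 also: 0% = DMSO vehicle and 100% = reference agonist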
S1P4 antag conf: confirmation of human S1P4 receptor antagonists; shares compounds with S1P4 antagonist; S1P4-expressing cell line, antagonist mode, reporter read-out; inhibition, % at 4.98 µM; 520 tested, 71% active; in the data active = inhibition above about 30%
S1P1 antagonist: blocks human S1P1, counter-screen for S1P4 antagonists | shares compounds with S1P4 antagonist | cell-based S1P1 antagonist counterscreen, inhibition | inhibition, % at 4.98 µM | 520 tested, 37% active | AID 1564; in the data active = inhibition above about 40%;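 also: receptor stimulated with S1P near its EC80; 0% = agonist stimulated wells and 100% = vehicle only wells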
* marks the source's active call; other numbers are inactive results. A selection: hits, their analogues and other compounds. The true share with any hit is near 2.4%.

For Cc1coc(=N)n1CC(=O)c1ccc(Cl)cc1 the results were S1P4 antagonist 16.2, NPY1 pot ag -5.6, NPY-Y1 antag -1.6, NPY2 pot ag -12.2 and S1P4 agonist -0.4.
`CCC(c1nnnn1C1CCCC1)N1CCN(c2ccccc2F)CC1` (centres undefined) gave S1P4 antagonist -4.3, NPY-Y2 antag 4.4, NPY1 pot ag -10.3, NPY-Y1 antag 4.9, NPY2 pot ag -8.2 and S1P4 agonist 1.1.
For CC(C)CCN1CCN(Cc2cccs2)CC1CCO (centres undefined) the results were S1P4 antagonist -19.0, NPY1 pot ag -0.6, NPY-Y1 antag 4.0, NPY2 pot ag 4.6 and S1P4 agonist -0.7.
For Cc1ccc(NC(=O)c2ccc([N+](=O)[O-])o2)cc1S(=O)(=O)N1CCOCC1 the results were S1P4 antagonist 67.9*, NPY1 pot ag 6.2, NPY-Y1 antag 3.6, NPY2 pot ag 13.8, S1P4 agonist -2.2, S1P4 antag conf 88.0* and S1P1 antagonist 42.2*.
COC(CNC(=O)c1ccc2c3c(onc13)-c1ccccc1C2=O)OC was read as S1P4 antagonist 37.2*, NPY1 pot ag -4.1, NPY2 pot ag -14.9, S1P4 agonist 6.0, S1P4 antag conf 114.0* and S1P1 antagonist 22.2.
CCOc1ccc(C(C)=O)cc1N1C(=O)C2C3C=CC(O3)C2C1=O (centres undefined) was read as S1P4 antagonist 52.6*, NPY-Y2 antag -0.2, NPY1 pot ag -31.2, NPY-Y1 antag -1.2, NPY2 pot ag -25.8, S1P4 agonist -1.9, S1P4 antag conf 19.0 and S1P1 antagonist -1.8.
For COc1ccccc1C(=O)NNC(=O)c1ccc(NC(=O)C(C)C)cc1 the results were S1P4 antagonist -4.8, NPY1 pot ag 5.8, NPY-Y1 antag -2.9, NPY2 pot ag -5.0 and S1P4 agonist 0.9.
CC1(C)O[C@@H]2C[C@H]3[C@@H]4C[C@H](F)C5=CC(=O)CC[C@]5(C)[C@H]4[C@@H](O)C[C@]3(C)[C@]2(C(=O)CO)O1 was read as S1P4 antagonist 59.0*, NPY-Y2 antag 0.7, NPY1 pot ag -12.6, NPY-Y1 antag 1.0, NPY2 pot ag 10.5, S1P4 agonist -0.8, S1P4 antag conf 0.5 and S1P1 antagonist 17.4.
Screening CCOC(=O)N1CCC(NC(=O)c2cc(C(=O)Nc3ccc(S(=O)(=O)N4CCCCC4)cc3)ccc2CO)CC1 returned S1P4 antagonist 11.8, NPY1 pot ag -13.5, NPY-Y1 antag 1.6, NPY2 pot ag -10.0 and S1P4 agonist -0.9.
CCOc1ccc(-c2nc(-c3ccccc3)no2)cc1OCC was read as S1P4 antagonist 78.4*, NPY-Y2 antag 1.9, NPY1 pot ag 21.9, NPY-Y1 antag -0.5, NPY2 pot ag 15.3, S1P4 agonist 1.3, S1P4 antag conf -2.9 and S1P1 antagonist -42.4.
Nc1nc(SCc2ccc(Cl)cc2Cl)n[nH]1 was read as S1P4 antagonist 20.8, NPY-Y2 antag 1.1, NPY1 pot ag 5.3, NPY-Y1 antag 0.9, NPY2 pot ag 8.5 and S1P4 agonist -0.2.
Screening O=C(CCN1CCN(c2ccccc2)CC1)N/N=C/c1ccccc1OC(F)F returned S1P4 antagonist -0.6, NPY1 pot ag -15.5, NPY-Y1 antag 9.9, NPY2 pot ag -8.6 and S1P4 agonist -0.7.
CCOC(=O)C1=C(C)N(C)C(C)=C(C(=O)OCC)C1c1ccc(Cl)cc1 was read as S1P4 antagonist -5.0, NPY-Y2 antag 9.1, NPY1 pot ag -28.9, NPY-Y1 antag 12.6, NPY2 pot ag -1.1 and S1P4 agonist 0.2.
Screening COc1ccc(CS(=O)(=O)/C(Cl)=C(/Cl)C(=O)Nc2ccc(OC)nc2)cc1 returned S1P4 antagonist 79.9*, NPY-Y2 antag 2.3, NPY1 pot ag -2.9, NPY-Y1 antag 1.9, NPY2 pot ag -13.4, S1P4 agonist 0.6, S1P4 antag conf 119.0* and S1P1 antagonist 85.0*.
Screening O=C(Oc1ccc(Br)cc1C(=O)/C=C/c1ccccc1F)c1ccco1 returned S1P4 antagonist 41.4*, NPY-Y2 antag 4.6, NPY1 pot ag -21.9, NPY-Y1 antag 12.5, NPY2 pot ag -18.9, S1P4 agonist 1.4, S1P4 antag conf 94.4* and S1P1 antagonist 34.3.
For O=C(OCc1cc(=O)n2cc(Br)ccc2n1)c1ccc(Cl)c(S(=O)(=O)NCc2ccccc2)c1 the results were S1P4 antagonist 9.6, NPY-Y2 antag 0.6, NPY1 pot ag 2.3, NPY-Y1 antag 5.5, NPY2 pot ag 8.1 and S1P4 agonist -0.6.
